PABP1 MLLE inh: blocks PAM2 peptide binding to the PABP1 MLLE domain; GST-MLLE / FITC-PAM2 fluorescence polarization; inhibition, % at 20 µM; actives 0.36% (n = 360,000); in the data active = inhibition above about 35%, passing the limit was not always enough;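 note: plate controls were DMSO wells with GST-MLLE for no effect and wells lacking GST-MLLE protein for full effect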
Target sequence (P11940 whole entry, looked up, the tested form may be a part): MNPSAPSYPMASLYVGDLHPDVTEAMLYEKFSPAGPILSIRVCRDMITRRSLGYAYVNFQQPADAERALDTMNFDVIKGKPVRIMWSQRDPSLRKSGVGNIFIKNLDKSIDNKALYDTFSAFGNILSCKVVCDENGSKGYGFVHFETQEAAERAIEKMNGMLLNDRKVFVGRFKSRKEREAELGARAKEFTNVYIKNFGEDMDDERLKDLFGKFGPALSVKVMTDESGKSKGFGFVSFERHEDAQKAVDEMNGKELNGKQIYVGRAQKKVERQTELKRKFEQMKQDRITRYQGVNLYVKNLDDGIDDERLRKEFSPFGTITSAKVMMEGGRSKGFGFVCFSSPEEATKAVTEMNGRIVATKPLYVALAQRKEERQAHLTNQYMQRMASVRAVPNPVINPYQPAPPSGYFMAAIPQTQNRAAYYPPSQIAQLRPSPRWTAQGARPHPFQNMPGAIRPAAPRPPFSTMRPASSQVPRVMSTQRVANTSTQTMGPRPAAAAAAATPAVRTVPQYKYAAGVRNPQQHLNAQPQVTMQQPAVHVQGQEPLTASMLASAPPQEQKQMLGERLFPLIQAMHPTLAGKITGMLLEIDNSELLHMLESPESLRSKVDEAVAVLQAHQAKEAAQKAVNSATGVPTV
PABP FP inh: blocks human PABP binding to poly(A) RNA. P11940. fluorescence polarization. calls only at 35 µM. actives 1% (n = 290,000). AID 2014;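 note: calls also rest on retests at 20 µM and on dose response follow-up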
VIM-2 inh: blocks Pseudomonas aeruginosa VIM-2 metallo-beta-lactamase | purified VIM-2, nitrocefin hydrolysis, epi-absorbance fluorescence | actives 0.89% (n = 290,000) | AID 1527 | inhibition, % at 5.6 µM;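 active = inhibition above the mean of all tested compounds plus 3 SD, cutoff set per screening run, cut at about 7.5% in these data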;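 note: red hydrolysis product quenches plate fluorescence so inhibitors raise well fluorescence; 0% = enzyme with DMSO and 100% = DMSO without enzyme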
IMP-1 inhibitor: blocks Pseudomonas aeruginosa IMP-1 metallo-beta-lactamase. purified IMP-1, nitrocefin hydrolysis, epi-absorbance fluorescence. inhibition, % at 5.6 µM. actives 0.45% (n = 290,000). AID 1556;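 active = inhibition above the mean plus 3 SD of all compounds in the same screening run, cut at about 4.5% in these data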;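 note: 0% = IMP-1 with DMSO and 100% = DMSO wells lacking enzyme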
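System: Purified IMP-1 | Read-out basis: Percent enzyme inhibition | Controls: IMP-1 with DMSO as 0%, enzyme-free DMSO as 100% | Replicates: One well per compound | Doses: 5.6 µM nominal single concentration | Detection: Epi-absorbance fluorescence, 480 nm excitation, 530 nm emission | Incubation: 25 °C, 15 min preincubation, 25 min reaction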
eIF4H inh: inhibitors of RNA binding by human eIF4H; Q15056; eIF4H fluorescence polarization binding assay; inhibition, % at 35 µM; actives 0.94% (n = 290,000);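 note: calls also rest on retests at 20 µM and on dose response follow-up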
VIM-2 confirm: VIM-2 inhibition, confirmation assay; actives 73% (n = 200); purified VIM-2 enzyme, nitrocefin absorbance; inhibition, % at 5.6 µM; shares compounds with IMP-1 inhibitor; in the data active = inhibition above about 8%;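 note: 0% = enzyme with vehicle and 100% = no enzyme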
TEM-1 inh 2: blocks E. coli TEM-1 beta-lactamase, VIM-2 IMP-1 counter-screen; shares compounds with IMP-1 inhibitor; nitrocefin absorbance inhibition; inhibition, % at 5.6 µM; actives 50% (n = 200); AID 2184; in the data active = inhibition above about 0.66%
IMP-1 confirm: confirmation of P. aeruginosa IMP-1 metallo-beta-lactamase inhibitors. shares compounds with IMP-1 inhibitor. purified IMP-1 enzyme, absorbance substrate hydrolysis. inhibition, % at 5.6 µM. actives 60% (n = 200). AID 2189; in the data active = inhibition above about 4.9%;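 note: 0% = enzyme with vehicle and 100% = vehicle without enzyme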
An asterisk follows results filed as active; i = inactive; u = inconclusive; x = not tested or not shown; + = active, no number. Most compounds without a hit are left out; they make up all but 2.2% or so of the library. Unless noted, the rule behind the calls is not given here.

SMILES	PABP1 MLLE inh	PABP FP inh	VIM-2 inh	IMP-1 inhibitor	eIF4H inh	VIM-2 confirm	TEM-1 inh 2	IMP-1 confirm
CN(C)c1ccc(/C=N/N(CCO)C2=NS(=O)(=O)c3ccccc32)cc1	154.3	u	42.4*	18.0*	u	39.6*	42.1*	30.5*
CCN(CC)c1ccc2c(-c3ccc(S(=O)(=O)O)cc3S(=O)(=O)[O-])c3ccc(=[N+](CC)CC)cc-3oc2c1	182.5	u	104.5*	104.5*	u	85.5*	150.2*	80.5*
COC(=O)C1=C(NC(=O)COc2ccc(Cl)cc2Cl)CCS1	19.7	i	-3.7	-3.2	-0.4	x	x	x
CCc1ccc(CNC(=O)c2cc3c(C)nc4ccccc4c3o2)cc1	-3.4	i	-4.1	-2.8	6.8	x	x	x
O=C(Nc1ccc2nc3ccccc3nc2c1)c1ccc(Br)cc1	-8.2	i	-1.1	-2.3	16.2	x	x	x
Cc1ccc(S(=O)(=O)C(C#N)=C2N(C)c3ccccc3N2C)cc1	19.9	i	1.1	0.1	15.5	x	x	x
N=C1/C(=C\c2coc3ccccc3c2=O)C(=O)N=C2SC=CN12	i	u	9.3*	8.6*	u	16.0*	3.6*	11.6*
CC(=O)Oc1ccc2c(c1)Oc1cc(OC(C)=O)ccc1C21OC(=O)c2ccccc21	i	i	142.8*	140.4*	0.6	13.8*	3.3*	4.7*
COc1cc(C(=O)N(C)CCOc2ccccc2)ccc1OCC(=O)Nc1cccc(C(F)(F)F)c1	2.5	x	x	x	x	x	x	x
COC(=O)c1cc(S(=O)(=O)N2CCN(Cc3ccccc3)CC2)c[nH]1	-4.5	i	-2.9	-3.7	0.4	x	x	x
CCn1cc(/C=C/c2cc[n+](C)cc2)c2ccccc21	-27.3	u	16.1*	13.4*	u	14.1*	8.0*	8.3*
COc1ccccc1NC(=O)CSc1n[nH]c(-c2ccccn2)n1	-4.8	i	-3.5	-2.3	16.9	x	x	x
COc1ccc(C)cc1S(=O)(=O)NCC(c1ccco1)N1CCc2ccccc2C1 (stereo not drawn)	3.9	x	x	x	x	x	x	x
CCCCc1cc(=O)oc2cc(C)c(CN3CCCC3)c(O)c12	-38.1	+	8.3*	14.3*	60.0*	2.4	-3.3	5.6*
CCSC1=C(C#N)C2(CCCCC2)C2=C(CC(C)(C)CC2=O)N1	-1.3	i	-1.1	-4.2	-7.6	x	x	x
CCN(CC)c1ccc(/C=C(\C#N)c2ccccn2)cc1	-139.9	i	-2.2	-2.8	54.3	x	x	x
COc1ccc(C)cc1NC(=O)C(=O)NCc1ccncc1	5.4	i	-1.3	-1.3	-9.1	x	x	x
O=C(Nc1ccc(N2CCOCC2)c(S(=O)(=O)Nc2ccc(Cl)cc2)c1)c1ccc(=O)[nH]n1	-23.7	x	x	x	x	x	x	x
COc1ccc2c3c(cccc13)C(=O)CC2	i	u	17.2*	15.5*	u	0.7	1.7*	-2.4
CC(C)(C)C1C=C(Sc2ccccc2)C(=O)O1 (stereo not drawn)	6.6	i	8.8*	51.0*	-6.7	-0.6	-3.1	15.4*
Cc1cccc(C(=O)NN2C(=O)C3C(c4ccccc4)C=CC(c4ccccc4)C3C2=O)c1 (stereo not drawn)	0.0	i	7.3	20.6*	-12.2	-0.3	-5.4	1.9
O/C=c1\ccc2cccc3nc(C(F)(F)F)nc1c23	i	u	21.2*	6.8*	u	32.9*	5.0*	10.8*
CCON1C(=O)C2(CCCCC2)C(=O)C12C=CCCC2 (stereo not drawn)	-23.7	x	x	x	x	x	x	x
COc1ccc(N=Nc2nc3ccc(Br)cc3n2C)cc1	162.6	u	25.9*	25.2*	u	-2.3	-4.9	-3.9
CCNc1oc(/C=C/c2ccc(OCC)cc2)nc1C#N	11.3	i	2.0	1.0	4.6	x	x	x
O=C(Cn1cc([N+](=O)[O-])cn1)Nc1cccnc1	4.7	i	-2.8	-2.0	8.0	x	x	x
Cc1ccc(C2C3CN(C(C)C)CC=C3C(C#N)=C(N)C2(C#N)C#N)cc1 (stereo not drawn)	151.2	u	x	x	u	x	x	x
Oc1ccc(Cn2ccnc2)c2cccnc12	6.2	i	10.3*	26.1*	18.6	20.7*	-2.6	43.8*

Source: PubChem
